# Measured values reported in ChEMBL document CHEMBL2380219, “Physalin A induces apoptotic cell death and protective autophagy in HT1080 human fibrosarcoma cells” (J Nat Prod, 2013).
# Calls of active or inactive are those of the source. No cut-off for these calls is given here.
# Tests used:
# Type in all cases: functional, cell-based
# HT-1080 [1] = experiment: Cytotoxicity against human HT1080 cells assessed as growth inhibition at 10 uM pretreated with z-IETD-FMK for 1 hr prior to compound addition measured after 24 hrs by MTT assay
# Procedure, shortened: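 HT1080 seeded 0.8 × 10^4 cells/well. MTT 2 h at 37 °C, formazan in DMSO, A492 read. Inhibition % calculated against untreated and blank wells.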
# HT-1080 [2] = experiment: Induction of apoptosis in human HT1080 cells assessed as increase in PARP cleavage at 10 uM pretreated with 3MA for 1 hr prior to compound addition measured after 24 hrs by Western blotting analysis
# Procedure, shortened: (§1)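 HT1080 cells pretreated 1 h with 1 mM 3MA or 1 nM rapamycin, then co-incubated with 10 μM for 24 h. Adherent and floating cells lysed in Hepes pH 7.4/Triton buffer. 12% SDS-PAGE, nitrocellulose, antibodies against Fas, FADD, caspase-8, caspase-3, PARP and ICAD, ECL detection. Densities normalized to β-actin; n = 3.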
# HT-1080 [3] = experiment: Induction of apoptosis in human HT1080 cells assessed as upregulation of FAS protein expression at 10 uM pretreated with rapamycin for 1 hr prior to compound addition measured after 24 hrs by Western blotting analysis; procedure, shortened: as §1
# HT-1080 [4] = experiment: Induction of autophagy in human HT1080 cells assessed as upregulation of beclin 1 at 10 uM pretreated with rapamycin for 1 hr prior to compound addition measured after 24 hrs by Western blotting analysis
# Procedure, shortened: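 HT1080 cells pretreated 1 h with 1 mM 3MA or 1 nM rapamycin, then 10 μM added for 24 h. Adherent and floating cells lysed in Hepes pH 7.4/Triton buffer. Equal protein on 12% SDS-PAGE and nitrocellulose, probed for beclin 1 and LC3, ECL detection. Normalized to β-actin, n = 3.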
# HT-1080 [5] = experiment: Induction of apoptosis in human HT1080 cells assessed as appearance of membrane blebbing at 10 uM after 24 hrs by acridine orange staining-based fluorescence microscopic analysis
# Procedure, shortened: (§2)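 HT1080 cells, 2 × 10^4/well, cultured 24 h, then exposed to 10 μM for 24 h. Stained with acridine orange 20 μg/mL for 15 min in the dark and examined by fluorescence microscopy at 200×.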
# HT-1080 [6] = experiment: Induction of apoptosis in human HT1080 cells assessed as appearance of granular apoptotic bodies at 10 uM after 24 hrs by acridine orange staining-based fluorescence microscopic analysis; procedure, shortened: as §2
smiles,measurement,setting,value
C=C1C(=O)O[C@@H]2C[C@@]1(C)[C@@H]1C(=O)[C@]3(O)O[C@]14[C@@]2(C)OC(=O)[C@@]4(O)CC[C@H]1[C@H]3[C@H](O)C=C2CC=CC(=O)[C@@]21C [PHYSALIN A],growth inhibition (GI),HT-1080 [1],Active
same,Activity,HT-1080 [2],Active
same,Activity,HT-1080 [3],inactive
same,Activity,HT-1080 [4],Active
same,Activity,HT-1080 [5],Active
same,Activity,HT-1080 [6],Active
